# Measured values published in ChEMBL document CHEMBL1157414, “Cytotoxic dihydroagarofuranoid sesquiterpenes from the seeds of Celastrus orbiculatus” (J Nat Prod, 2008).
# Key:
# HL-60 [1] = assay: Cytotoxicity against human HL60 cells at 10 uM after 72 hrs by MTT assay; format: functional
# Outline: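 MTT was added for 4 h at 37 °C, followed by extraction buffer (10% SDS, 5% isobutanol, 0.01 M HCl) overnight at 37 °C. Absorbance was read at 570 nm, with etoposide as positive control.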
# HL-60 [2] = assay: Cytotoxicity against human HL60 cells after 72 hrs by MTT assay; format: functional, cell-based; details: HL-60, 72 h
# Outline: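 HL-60 human leukemia cells were plated in 96-well plates and exposed in triplicate to graded concentrations for 72 h. MTT was added for 4 h at 37 °C, then extraction buffer (10% SDS, 5% isobutanol, 0.01 M HCl) overnight at 37 °C. Absorbance was read at 570 nm.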
Compound,Activity (HL-60 [1]) [%],IC50 (HL-60 [2]) [µM]
CC(=O)O[C@@H]1[C@H]2C[C@H](OC/C=C/c3ccccc3)[C@]3(C)[C@@H](OC(C)=O)[C@@H](OC(=O)c4ccccc4)C[C@@H](C)[C@@]13OC2(C)C,<50,
CCCC(=O)O[C@@H]1[C@@H]2[C@@H](OC(C)=O)[C@]3(OC2(C)C)[C@H](C)CC[C@H](OC(=O)c2ccccc2)[C@@]3(C)[C@@H]1OC(=O)c1ccccc1,,5.3
CC(=O)O[C@H]1CC[C@@H](C)[C@]23OC(C)(C)[C@H](C[C@H](OC(=O)c4ccccc4)[C@]12C)[C@H]3O,<50,
CC(=O)O[C@H]1C[C@@H]2[C@@H](OC(=O)c3ccccc3)[C@]3(OC2(C)C)[C@H](C)CC[C@H](OC(=O)c2ccccc2)[C@@]13C,,2.8
CC(=O)O[C@H]1C[C@@H](C)[C@@]23C[C@@H](C[C@H](OC(C)=O)[C@]2(C)[C@H]1OC/C=C/c1ccccc1)C(C)(C)O3,,3.3
CC(=O)O[C@@H]1[C@H]2[C@@H](O)[C@@H](OC(=O)c3ccccc3)[C@]3(C)[C@@H](O)CC[C@@H](C)[C@@]13OC2(C)C,<50,
CC(=O)O[C@@H]1[C@H]2C[C@H](OC/C=C/c3ccccc3)[C@]3(C)[C@@H](OC(C)=O)[C@@H](O)C[C@@H](C)[C@@]13OC2(C)C,<50,
CC(=O)O[C@H]1C[C@](C)(O)[C@@]23C[C@@H](C[C@H](OC(=O)/C=C/c4ccccc4)[C@]2(C)[C@H]1OC(C)=O)C(C)(C)O3,<50,
CC(=O)O[C@H]1CC[C@@H](CO)[C@]23OC(C)(C)[C@H](C[C@H](OC(=O)c4ccccc4)[C@]12C)[C@H]3OC(=O)c1ccccc1,<50,
C[C@@H]1CC[C@H](OC(=O)c2ccccc2)[C@@]2(C)[C@H](OC(=O)c3ccccc3)[C@H](OC(=O)c3ccccc3)[C@@H]3[C@@H](O)[C@]12OC3(C)C,<50,
CC(=O)O[C@@H]1[C@H]2[C@@H](O)[C@@H](OC(=O)c3ccccc3)[C@]3(C)[C@@H](OC/C=C/c4ccccc4)CC[C@@H](C)[C@@]13OC2(C)C,,8.3
CC(=O)O[C@@H]1[C@H]2[C@@H](OC(=O)c3ccccc3)[C@H](OC(=O)c3ccccc3)[C@]3(C)[C@@H](OC(=O)c4ccccc4)CC[C@@H](C)[C@@]13OC2(C)C,<50,
CC(=O)O[C@@H]1[C@@H]2[C@@H](OC(C)=O)[C@]3(OC2(C)C)[C@H](C)CC[C@H](O)[C@@]3(C)[C@@H]1OC(=O)c1ccccc1,<50,
CC(=O)O[C@@H]1[C@@H]2[C@@H](OC(C)=O)[C@]3(OC2(C)C)[C@H](C)CC[C@H](OC(C)=O)[C@@]3(C)[C@H]1OC(=O)c1ccccc1,,6.8
CC(=O)O[C@@H]1[C@@H]2[C@@H](OC(C)=O)[C@]3(OC2(C)C)[C@H](C)CC[C@H](OC(=O)c2ccccc2)[C@@]3(C)[C@@H]1OC(=O)c1ccccc1,<50,
